Assays:
[1] = target: 5-hydroxytryptamine receptor 7 (Homo sapiens, UniProt P34969); experiment: Compound was evaluated for its ability to displace [3H]5-CT binding from cloned human 5-hydroxytryptamine 7 receptor expressed in COS-7 cells.; format: cell-based
Procedure, shortened: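 Radioligand displacement of [³H]5-CT from cloned human 5-HT7 receptor expressed in COS-7 cells. Values reported as pKi, each the mean of at least two determinations, each within 0.2 log unit of the mean.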

[2] = target: Serotonin 2 (5-HT2) receptor (Rattus norvegicus, UniProt P30994+P08909+P14842); experiment: Compound was evaluated for its ability to displace [3H]ketanserin binding from […] rat cerebral cortex membranes 5-hydroxytryptamine 2 receptor; format: tissue-based
Procedure, shortened: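 Displacement of [³H]ketanserin from 5-HT2 sites in rat cerebral cortex membranes. Values reported as pKi, each the mean of at least two determinations, each within 0.2 log unit of the mean.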

[3] = target: T1, 5-hydroxytryptamine receptor 1A (Homo sapiens, UniProt P08908); experiment: Compound was evaluated for its ability to displace [3H]8-OH-DPAT binding from human 5-hydroxytryptamine 1A receptor in mammalian cells; format: cell-based
T1 sequence (P08908 whole entry): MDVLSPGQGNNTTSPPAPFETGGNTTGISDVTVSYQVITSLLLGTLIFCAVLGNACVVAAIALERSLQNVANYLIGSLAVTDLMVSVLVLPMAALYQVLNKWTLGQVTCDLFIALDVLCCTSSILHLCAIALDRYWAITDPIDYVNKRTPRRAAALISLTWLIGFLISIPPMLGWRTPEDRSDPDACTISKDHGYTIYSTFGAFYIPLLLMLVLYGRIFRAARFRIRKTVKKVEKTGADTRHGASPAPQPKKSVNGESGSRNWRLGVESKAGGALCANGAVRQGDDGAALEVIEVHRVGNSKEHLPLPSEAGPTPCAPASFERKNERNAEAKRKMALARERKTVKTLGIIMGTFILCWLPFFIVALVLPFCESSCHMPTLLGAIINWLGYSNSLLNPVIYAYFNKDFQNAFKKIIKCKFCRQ
Procedure, shortened: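 Radioligand displacement at human recombinant 5-HT1A receptor expressed in mammalian cells, labelled with [3H]8-OH-DPAT. Affinity reported as pKi, mean of at least two determinations, each within 0.2 log unit of the mean.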

D(2) dopamine receptor = D(2) dopamine receptor (Rattus norvegicus, UniProt P61169); experiment: Compound was evaluated for its ability to displace [3H]spiperone binding from Dopamine receptor D2 in rat striatum.
Procedure, shortened: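 Dopamine D2 binding was run in rat striatum with [3H]spiperone as radioligand. Values are pKi, mean of at least two determinations, each within 0.2 log unit of the mean.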

[4] = target: 5-hydroxytryptamine receptor 4 (Cavia porcellus, UniProt O70528); experiment: Compound was evaluated for its ability to displace [3H]GR-113808 binding from 5-hydroxytryptamine 4 receptor in guinea pig striatum.
Procedure, shortened: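 Competition binding in guinea-pig striatum using [3H]GR-113808 at 5-HT4 sites. pKi is the mean of at least two determinations, each within 0.2 log unit of the mean.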

[5] = target: 5-hydroxytryptamine receptor 6 (Homo sapiens, UniProt P50406); experiment: Compound was evaluated for its ability to displace [3H]LSD binding from human recombinant 5-hydroxytryptamine 6 receptor
Procedure, shortened: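 Displacement of [3H]LSD from human recombinant 5-HT6 receptor expressed in mammalian cells. pKi is the mean of at least two determinations, each lying within 0.2 log unit of the mean.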

Sequence of 5-hydroxytryptamine receptor 7 (P34969 whole entry): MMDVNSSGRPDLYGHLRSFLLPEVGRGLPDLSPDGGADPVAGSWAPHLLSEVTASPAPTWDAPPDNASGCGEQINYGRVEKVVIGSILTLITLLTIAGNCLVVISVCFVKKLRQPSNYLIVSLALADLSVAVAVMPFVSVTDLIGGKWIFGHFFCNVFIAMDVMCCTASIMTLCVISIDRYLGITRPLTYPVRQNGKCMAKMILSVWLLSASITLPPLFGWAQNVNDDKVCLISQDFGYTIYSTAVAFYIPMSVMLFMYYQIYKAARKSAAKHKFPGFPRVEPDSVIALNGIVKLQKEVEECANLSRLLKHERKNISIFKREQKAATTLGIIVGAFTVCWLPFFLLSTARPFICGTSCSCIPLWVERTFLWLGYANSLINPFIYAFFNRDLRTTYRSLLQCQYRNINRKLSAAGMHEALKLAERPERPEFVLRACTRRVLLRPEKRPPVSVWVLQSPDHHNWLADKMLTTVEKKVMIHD
Sequence of 5-hydroxytryptamine receptor 6 (P50406 whole entry): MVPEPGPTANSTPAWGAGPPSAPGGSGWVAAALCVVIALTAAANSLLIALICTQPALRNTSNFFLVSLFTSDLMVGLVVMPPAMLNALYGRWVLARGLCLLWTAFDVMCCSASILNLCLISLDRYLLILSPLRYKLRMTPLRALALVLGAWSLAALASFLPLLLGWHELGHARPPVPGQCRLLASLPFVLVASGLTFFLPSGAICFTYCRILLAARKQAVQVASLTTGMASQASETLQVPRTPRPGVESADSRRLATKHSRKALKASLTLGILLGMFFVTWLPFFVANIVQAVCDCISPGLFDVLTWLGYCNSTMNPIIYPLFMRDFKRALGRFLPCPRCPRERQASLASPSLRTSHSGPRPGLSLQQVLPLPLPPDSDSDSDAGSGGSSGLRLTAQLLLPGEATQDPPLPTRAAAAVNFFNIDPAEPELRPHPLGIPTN
Sequence of D(2) dopamine receptor (P61169 whole entry): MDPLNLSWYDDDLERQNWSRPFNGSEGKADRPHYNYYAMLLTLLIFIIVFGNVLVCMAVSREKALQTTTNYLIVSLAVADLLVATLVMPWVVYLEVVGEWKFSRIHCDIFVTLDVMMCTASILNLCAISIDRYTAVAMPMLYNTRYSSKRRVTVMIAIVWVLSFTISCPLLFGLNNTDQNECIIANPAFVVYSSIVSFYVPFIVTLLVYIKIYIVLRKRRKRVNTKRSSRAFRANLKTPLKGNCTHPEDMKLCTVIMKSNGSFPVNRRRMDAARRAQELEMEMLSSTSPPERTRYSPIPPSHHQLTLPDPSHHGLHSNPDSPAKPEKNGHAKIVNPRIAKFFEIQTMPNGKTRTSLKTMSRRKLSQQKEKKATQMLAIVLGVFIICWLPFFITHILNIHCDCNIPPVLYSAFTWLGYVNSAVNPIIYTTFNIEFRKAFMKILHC
Sequence of 5-hydroxytryptamine receptor 4 (O70528 whole entry): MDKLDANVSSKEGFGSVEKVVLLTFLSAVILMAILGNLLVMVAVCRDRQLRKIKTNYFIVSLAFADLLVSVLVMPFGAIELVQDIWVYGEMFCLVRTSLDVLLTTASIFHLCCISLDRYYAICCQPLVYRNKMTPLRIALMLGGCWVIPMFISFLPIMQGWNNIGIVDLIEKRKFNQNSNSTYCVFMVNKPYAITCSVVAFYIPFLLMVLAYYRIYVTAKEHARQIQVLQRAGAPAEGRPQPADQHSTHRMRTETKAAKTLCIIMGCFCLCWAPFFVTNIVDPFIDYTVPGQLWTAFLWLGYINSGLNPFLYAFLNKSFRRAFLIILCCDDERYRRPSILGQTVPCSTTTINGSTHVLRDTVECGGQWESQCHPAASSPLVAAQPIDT

SMILES	Ki [1]	Log Ki [2]	Ki [3]	Ki (D(2) dopamine receptor)	Ki [4]	Ki [5]
O=C1Nc2cccc3c2C1(CCCCN1CCN(c2ccccc2)CC1)CCC3 (stereo not given)	3.31 nM	-7.37				
COc1ccccc1N1CCN(CCCCC23CCCc4cccc(c42)NC3=O)CC1 (stereo not given)	5.13 nM	-6.95				
O=C1Nc2cccc3c2C1(CCCN1CCN(c2ccccc2)CC1)CCC3 (stereo not given)	5.25 nM	-7.79				
N#Cc1ccccc1N1CCN(CCCCC23CCCc4cccc(c42)NC3=O)CC1 (stereo not given)	3.8 nM	-6.98				
O=C1Nc2cccc3c2C1(CCCCN1CC=C(c2ccccc2)CC1)CCC3 (stereo not given)	2.14 nM	-7.01	170 nM	105 nM	> 1000 nM	525 nM

Second part, led by results:

Ki [1]	Log Ki [2]	SMILES	Ki [3]	Ki (D(2) dopamine receptor)	Ki [4]	Ki [5]
102 nM	-8.27	O=C1Nc2cccc3c2C1(CCN1CCN(c2ccccc2)CC1)CCC3 (stereo not given)				
> 1000 nM	> -6	O=C1Nc2cccc3c2C1(CCCCN1CCN(C2CCCCC2)CC1)CCC3 (stereo not given)				
1.86 nM	-7.27	O=C1Nc2cccc3c2C1(CCCCN1CCN(c2ccccn2)CC1)CCC3 (stereo not given)				
